Among the data in ChEMBL document CHEMBL3272165, “Cycloalkanoindoles. 2. 1-Alkyl-1,2,3,4-tetrahydrocarbazole-1-ethanamines and related compounds. Potential antidepressants” (J Med Chem, 1976) are ED50 and LD50 values, retold here.

The test system of one data set is Mus musculus. Nature of the data set: Antidepressant activity in ip dosed mouse assessed as prevention of reserpine-induced ptosis. The data set is classed as functional. The gist of the method: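 Mice dosed ip with test compound; reserpine given to induce ptosis (adapted Petersen et al. method). The percentage of mice with ptosis prevented was recorded. ED50 (mg/kg) derived by the Finney method.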

The subject of another data set is Rattus norvegicus. Nature of the data set: Antidepressant activity in ip dosed rat assessed as prevention of tetrabenazine-induced ptosis. The data set is classed as functional. Summed up: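 Rats dosed ip; tetrabenazine used to induce ptosis (modified Giurgea et al. method). ED50 (mg/kg) derived by the Finney method from prevention of ptosis.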
Data set [1] can be described thus: Acute toxicity in ip dosed albino mouse assessed as mortality measured for 5 days. The class given is organism-based. As to conditions: in vivo. The gist of the method:
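Graded intraperitoneal doses, five animals per group; approximate LD50 estimated from mortality recorded over the 5 days after dosing.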

As to `CN(C)CC1CCCc2c1[nH]c1ccc(Cl)cc21` (centres undefined), the 50% effective dose (ED50) in the data set with Mus musculus was greater than 30 mg/kg.

For `CCc1cccc2c3c(n(CC)c12)C(C)(CCN(C)C)CCC3.O=C(O)/C=C/C(=O)O` (centres undefined), the ED50 in the data set with Mus musculus came out at 19 mg/kg.

In the case of `Br.CCn1c2c(c3ccccc31)CCC2(C)CCN(C)C` (centres undefined), in the data set on Mus musculus, the ED50 is 0.75 mg/kg.

Consider `CCn1c2c(c3cc(Cl)ccc31)CCCC2(C)CCN(C)C.Cl` (centres undefined), for which, in the data set on Mus musculus, the ED50 turned out to be 0.19 mg/kg.

Consider `CN(C)CCCN1c2ccccc2CCc2ccccc21` [IMIPRAMINE], for which the figures for the 50% effective dose (ED50) with Rattus norvegicus and with Mus musculus were 22.6 mg/kg and 6 mg/kg, respectively.

Regarding `CCn1c2c(c3ccccc31)CCCC2(C)CCN(C)C.Cl` (centres undefined), the ED50 worked out at 3.3 mg/kg in the data set on Rattus norvegicus and 0.12 mg/kg in the data set on Mus musculus. In addition, in data set [1], the LD50 at 120 h worked out at 125 mg/kg.

For the compound `CCn1c2c(c3ccccc31)CCCC2(C)CCNC.Cl` (centres undefined), the ED50 with Mus musculus is 1.6 mg/kg. Moreover, the LD50 at 120 h in data set [1] worked out at 125 mg/kg.

Consider `Br.CCn1c2c(c3ccccc31)CCCC2(CC)CCN(C)C` (centres undefined), for which the median effective dose (ED50) in the data set on Mus musculus was 0.7 mg/kg. For the same compound, the LD50 at 120 h in data set [1] was determined as 175 mg/kg.

Turning to `CCCn1c2c(c3ccccc31)CCCC2(C)CCN(C)C.Cl` (centres undefined), the ED50 in the data set with Mus musculus was 0.4 mg/kg. For the same compound, the LD50 at 120 h in data set [1] amounted to 125 mg/kg.

As to `CN(C)CCC1CCCc2c1n(C)c1ccccc21.Cl` (centres undefined), the ED50 with Mus musculus stood at 5 mg/kg. Further, the median lethal dose (LD50) at 120 h in data set [1] came out at 125 mg/kg.

`CN(C)CCC1(C)CCCc2c1n(C)c1ccccc21.Cl` (centres undefined): the ED50 in the data set with Mus musculus turned out to be 0.8 mg/kg. For the same compound, the LD50 at 120 h in data set [1] came to 125 mg/kg.

On to `CCn1c2c(c3ccccc31)CCCCC2(C)CCN(C)C.Cl` (centres undefined), for which, in the data set on Mus musculus, the 50% effective dose (ED50) was 0.27 mg/kg. Further, in data set [1], the LD50 at 120 h came to 85 mg/kg.

Turning to `CN(C)CCC=C1c2ccccc2CCc2ccccc21` [AMITRIPTYLINE], the ED50 in the data set with Rattus norvegicus was 37 mg/kg; with Mus musculus, 4.7 mg/kg. Also, the LD50 at 120 h in data set [1] was determined as 94 mg/kg.
